The compounds below were run against T1, UniProt Q8VGZ7. Conditions: stereoisomer not certain.
T1 sequence (whole entry): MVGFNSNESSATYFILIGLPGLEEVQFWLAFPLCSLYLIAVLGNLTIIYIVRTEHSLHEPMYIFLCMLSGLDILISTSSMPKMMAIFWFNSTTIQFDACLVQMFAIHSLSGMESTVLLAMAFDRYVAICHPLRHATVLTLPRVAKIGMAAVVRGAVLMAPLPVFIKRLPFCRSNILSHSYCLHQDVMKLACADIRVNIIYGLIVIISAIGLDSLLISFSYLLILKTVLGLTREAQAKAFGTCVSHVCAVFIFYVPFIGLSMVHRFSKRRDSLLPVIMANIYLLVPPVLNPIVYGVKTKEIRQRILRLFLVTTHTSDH
Method in brief: (§1)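 Values were gathered from published papers (main text and supplementary material), with extra details requested from the original authors when needed, and checked for typos and inconsistencies. Each receptor–molecule pair is called responsive (active) if the original authors judged the measured signal statistically different from baseline, and non-responsive (inactive) otherwise. Assay methods varied by source, often transient mammalian cell-line luciferase assays. Recorded details include cell line, G-protein, co-transfected protein and tags.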

Odorant receptor agonist call, inactive:
CCCCCCCCCCOC(C)=O
COC(OC)c1ccccc1
C=C(C)C1CCC2(C)OC2C1 (configuration not stated)
CCCCCOC(=O)CCC
CCc1ccc(O)cc1
Cc1c(C)c(C)c(C=O)c(C)c1C
CCCCCC(C)O (configuration not stated)
c1ccc2ncccc2c1
CCSCC
CC(C)CCN
CC1(C)CC(=O)CC(=O)C1
CC(=O)OC1(C)CCC23CC1C(C)(C)C2CCC3C (configuration not stated)
CC(C)=C1CCC(C)CC1=O (configuration not stated)
COc1nccnc1C(C)C
CNc1ccccc1C(=O)OC
CSSCc1ccco1
Cc1ccc(OC(=O)C(C)C)cc1
O=C(O)CCCCCCCCC(=O)O
COc1cnccn1
COc1ccccc1
OCCCCCCCCCO
C=C(C)C1CC=C(C)CC1 (configuration not stated)
COc1nccnc1C
CC(CC=O)CCCC(C)(C)O (configuration not stated)

Each compound was assayed against T2, UniProt Q8VH16. Conditions: stereoisomer not certain.
T2 sequence (whole entry): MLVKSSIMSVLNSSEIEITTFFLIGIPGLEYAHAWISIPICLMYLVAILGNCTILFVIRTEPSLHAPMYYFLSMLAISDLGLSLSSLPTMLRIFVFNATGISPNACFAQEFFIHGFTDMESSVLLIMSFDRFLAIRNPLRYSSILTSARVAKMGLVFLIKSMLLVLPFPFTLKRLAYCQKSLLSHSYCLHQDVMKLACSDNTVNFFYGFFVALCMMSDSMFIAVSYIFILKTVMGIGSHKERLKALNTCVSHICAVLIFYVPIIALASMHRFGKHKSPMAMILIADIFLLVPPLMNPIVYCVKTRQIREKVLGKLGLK
Method in brief: as §1

Odorant receptor agonist call, inactive:
CCCCCCCCCCOC(C)=O
COC(OC)c1ccccc1
C=C(C)C1CCC2(C)OC2C1 (configuration not stated)
CCCCCOC(=O)CCC
CCc1ccc(O)cc1
Cc1c(C)c(C)c(C=O)c(C)c1C
CCCCCC(C)O (configuration not stated)
c1ccc2ncccc2c1
CCSCC
CC(C)CCN
CC1(C)CC(=O)CC(=O)C1
CC(=O)OC1(C)CCC23CC1C(C)(C)C2CCC3C (configuration not stated)
CC(C)=C1CCC(C)CC1=O (configuration not stated)
COc1nccnc1C(C)C
CNc1ccccc1C(=O)OC
CSSCc1ccco1
Cc1ccc(OC(=O)C(C)C)cc1
O=C(O)CCCCCCCCC(=O)O
COc1cnccn1
COc1ccccc1
OCCCCCCCCCO
C=C(C)C1CC=C(C)CC1 (configuration not stated)
COc1nccnc1C
CC(CC=O)CCCC(C)(C)O (configuration not stated)

Each compound was assayed against T3, UniProt Q8VH20. Conditions: stereoisomer not certain.
T3 sequence (whole entry): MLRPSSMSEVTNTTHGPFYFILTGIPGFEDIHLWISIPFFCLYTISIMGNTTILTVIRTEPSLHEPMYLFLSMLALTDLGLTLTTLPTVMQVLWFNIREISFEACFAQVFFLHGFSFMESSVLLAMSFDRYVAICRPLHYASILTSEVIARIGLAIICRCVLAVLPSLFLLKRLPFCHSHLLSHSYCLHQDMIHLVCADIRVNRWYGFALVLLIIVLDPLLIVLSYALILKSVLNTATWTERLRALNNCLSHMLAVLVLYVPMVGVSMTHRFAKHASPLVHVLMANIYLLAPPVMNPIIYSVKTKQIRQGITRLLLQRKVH
Method in brief: as §1

Odorant receptor agonist call, inactive:
CCCCCCCCCCOC(C)=O
COC(OC)c1ccccc1
C=C(C)C1CCC2(C)OC2C1 (configuration not stated)
CCCCCOC(=O)CCC
CCc1ccc(O)cc1
Cc1c(C)c(C)c(C=O)c(C)c1C
CCCCCC(C)O (configuration not stated)
c1ccc2ncccc2c1
CCSCC
CC(C)CCN
CC1(C)CC(=O)CC(=O)C1
CC(C)=C1CCC(C)CC1=O (configuration not stated)
COc1nccnc1C(C)C
CNc1ccccc1C(=O)OC
CSSCc1ccco1
Cc1ccc(OC(=O)C(C)C)cc1
O=C(O)CCCCCCCCC(=O)O
COc1cnccn1
COc1ccccc1
OCCCCCCCCCO
C=C(C)C1CC=C(C)CC1 (configuration not stated)
COc1nccnc1C
CC(CC=O)CCCC(C)(C)O (configuration not stated)

Odorant receptor agonist call, active:
CC(=O)OC1(C)CCC23CC1C(C)(C)C2CCC3C (configuration not stated)
